Laboratory results from ChEMBL document CHEMBL2407075, “Sulphonamido-quinoxalines: search for anticancer agent” (Eur J Med Chem, 2013).

Experiments:
Format in all cases: functional
[1] = system: K562; experiment: Growth inhibition of human K562 cells assessed as cell growth at 10^-6 M after 48 hrs by sulforhodamine B assay; conditions: K562, 48 h, read-out: Activity
[2] = system: OVCAR-8; experiment: Growth inhibition of human OVCAR8 cells assessed as cell growth at 10^-7 M after 48 hrs by sulforhodamine B assay; conditions: OVCAR-8, 48 h, read-out: Activity
[3] = system: NCI-H226; experiment: Growth inhibition of human NCI-H226 cells assessed as cell growth at 10^-5 M after 48 hrs by sulforhodamine B assay; conditions: NCI-H226, 48 h, read-out: Activity
[4] = system: NCI-H460; experiment: Growth inhibition of human NCI-H460 cells after 48 hrs by sulforhodamine B assay; conditions: NCI-H460, 48 h; for CC50: read-out: LC50 (the source's name)
Outline: (§1)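 Adherent cells in RPMI 1640 with 5% FBS and 2 mM L-glutamine were plated at 5000–40,000 cells/well and grown 24 h. Five concentrations (0.01–100 µM, DMSO stock) were added for 48 h at 37 °C. Cells were fixed with cold TCA (10% final) and stained with SRB, read at 515 nm. GI50 came from log concentration–growth curves against time-zero and control plates.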

[5] = system: SK-OV-3; experiment: Growth inhibition of human SKOV3 cells assessed as cell growth at 10^-7 M after 48 hrs by sulforhodamine B assay; conditions: SK-OV-3, 48 h, read-out: Activity
[6] = Growth inhibition of human Hs 578T cells assessed as cell growth at 10^-8 M after 48 hrs by sulforhodamine B assay; conditions: read-out: Activity
Outline: (§2)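 Five-dose screen at NCI. Cells in RPMI 1640 with 5% FBS and 2 mM L-glutamine, seeded at 5000–40,000 cells/well and grown 24 h at 37 °C, 5% CO2 before dosing, with time-zero plates TCA-fixed. Drug diluted from DMSO stock to 0.01, 0.1, 1, 10 and 100 µM final, 48 h. Cells fixed with cold TCA (10% final), stained with 0.4% SRB and read at 515 nm. Percent growth from Tz, control and test absorbances; GI50, TGI and LC50 from dose-response curves.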

[7] = system: UO-31; experiment: Growth inhibition of human UO31 cells assessed as cell growth at 10^-5 M after 48 hrs by sulforhodamine B assay; conditions: UO-31, 48 h, read-out: Activity
[8] = system: SNB-75; experiment: Growth inhibition of human SNB75 cells assessed as cell growth at 10^-4 M after 48 hrs by sulforhodamine B assay; conditions: SNB-75, 48 h, read-out: Activity
[9] = system: 786-0; experiment: Growth inhibition of human 786-0 cells assessed as cell growth at 10^-5 M after 48 hrs by sulforhodamine B assay; conditions: 786-0, 48 h, read-out: Activity
Outline: (§3)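 Five-dose NCI-60 run (0.01, 0.1, 1, 10 and 100 µM, as 10-fold dilutions from a DMSO stock made at 400× the top final level). Cells were grown in RPMI 1640 with 5% FBS and 2 mM glutamine and plated for 24 h. They were then exposed for 48 h at 37 °C and 5% CO2. TCA fixation was followed by SRB staining with A515 read-out. Percent growth was taken relative to time-zero and control plates.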

[10] = system: Malme-3M; experiment: Growth inhibition of human MALME-3M cells assessed as cell growth at 10^-5 M after 48 hrs by sulforhodamine B assay; conditions: read-out: Activity
[11] = Growth inhibition of human Hs 578T cells assessed as cell growth at 10^-7 M after 48 hrs by sulforhodamine B assay; conditions: read-out: Activity; outline: as §2
[12] = system: SR; experiment: Growth inhibition of human SR cells assessed as cell growth at 10^-5 M after 48 hrs by sulforhodamine B assay; conditions: read-out: Activity
[13] = system: NCI-H460; experiment: Growth inhibition of human NCI-H460 cells assessed as cell growth at 10^-7 M after 48 hrs by sulforhodamine B assay; conditions: NCI-H460, 48 h, read-out: Activity
[14] = system: HL-60(TB); experiment: Growth inhibition of human HL-60(TB) cells assessed as cell growth at 10^-8 M after 48 hrs by sulforhodamine B assay; conditions: HL-60, 48 h, read-out: Activity
Outline: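 HL-60(TB) suspension cells were treated 48 h at 37 °C within the five-dose series (0.01–100 µM), fixed with 16% final TCA and SRB-stained, read at 515 nm. Percentage growth at each concentration = (Ti−Tz)/(C−Tz)×100, or (Ti−Tz)/Tz×100 when Ti<Tz, with time-zero (Tz) and untreated control (C) plates.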

[15] = system: A498; experiment: Growth inhibition of human A498 cells assessed as cell growth at 10^-6 M after 48 hrs by sulforhodamine B assay; conditions: A498, 48 h, read-out: Activity; outline: as §3
[16] = system: RXF 393; experiment: Growth inhibition of human RXF393 cells assessed as cell growth at 10^-7 M after 48 hrs by sulforhodamine B assay; conditions: RXF 393, 48 h, read-out: Activity
[17] = system: HCT-15; experiment: Growth inhibition of human HCT15 cells assessed as cell growth at 10^-4 M after 48 hrs by sulforhodamine B assay; conditions: HCT-15, 48 h, read-out: Activity; outline: as §2
[18] = system: IGROV-1; experiment: Growth inhibition of human IGROV1 cells assessed as cell growth at 10^-5 M after 48 hrs by sulforhodamine B assay; conditions: IGROV-1, 48 h, read-out: Activity; outline: as §2
[19] = system: HOP-92; experiment: Growth inhibition of human HOP92 cells assessed as cell growth at 10^-8 M after 48 hrs by sulforhodamine B assay; conditions: HOP-92, 48 h, read-out: Activity; outline: as §2
[20] = system: MCF7; experiment: Growth inhibition of human MCF7 cells assessed as cell growth at 10^-6 M after 48 hrs by sulforhodamine B assay; conditions: MCF7, 48 h, read-out: Activity
[21] = system: UACC-62; experiment: Growth inhibition of human UACC62 cells assessed as cell growth at 10^-4 M after 48 hrs by sulforhodamine B assay; conditions: UACC-62, 48 h, read-out: Activity
[22] = system: LOX IMVI; experiment: Growth inhibition of human LOXIMVI cells assessed as cell growth at 10^-7 M after 48 hrs by sulforhodamine B assay; conditions: read-out: Activity
[23] = system: MDA-MB-435; experiment: Growth inhibition of human MDA-MB-435 cells assessed as cell growth at 10^-5 M after 48 hrs by sulforhodamine B assay; conditions: MDA-MB-435, 48 h, read-out: Activity
[24] = system: UACC-257; experiment: Growth inhibition of human UACC257 cells assessed as cell growth at 10^-5 M after 48 hrs by sulforhodamine B assay; conditions: UACC-257, 48 h, read-out: Activity
[25] = system: U-251; experiment: Growth inhibition of human U251 cells after 48 hrs by sulforhodamine B assay; conditions: U-251, 48 h; for CC50: read-out: LC50 (the source's name); outline: as §1
[26] = system: U-251; experiment: Growth inhibition of human U251 cells assessed as cell growth at 10^-8 M after 48 hrs by sulforhodamine B assay; conditions: U-251, 48 h, read-out: Activity
[27] = system: UACC-257; experiment: Growth inhibition of human UACC257 cells assessed as cell growth at 10^-4 M after 48 hrs by sulforhodamine B assay; conditions: UACC-257, 48 h, read-out: Activity
[28] = system: U-251; experiment: Growth inhibition of human U251 cells assessed as cell growth at 10^-5 M after 48 hrs by sulforhodamine B assay; conditions: U-251, 48 h, read-out: Activity

| Compound | growth at 1 µM [1] [%] | growth at 0.1 µM [2] [%] | growth at 10 µM [3] [%] | CC50 [4] [µM] | growth at 0.1 µM [5] [%] | growth at 0.01 µM [6] [%] | growth at 10 µM [7] [%] | growth at 100 µM [8] [%] | growth at 10 µM [9] [%] | growth at 10 µM [10] [%] | growth at 0.1 µM [11] [%] | growth at 10 µM [12] [%] | growth at 0.1 µM [13] [%] | growth at 0.01 µM [14] [%] | growth at 1 µM [15] [%] | growth at 0.1 µM [16] [%] | growth at 100 µM [17] [%] | growth at 10 µM [18] [%] | growth at 0.01 µM [19] [%] | growth at 1 µM [20] [%] | further results |
| --- | --- | --- | --- | --- | --- | --- | --- | --- | --- | --- | --- | --- | --- | --- | --- | --- | --- | --- | --- | --- | --- |
| O=S(=O)(Nc1ccc(Cl)cc1)c1ccc2nc(-c3ccccc3)c(-c3ccccc3)nc2c1 | 95 | 101 | -29 | > 100 | 99 | 84 | 6 | 46 | -45 | -43 | 98 | -48 | 105 | 97 | 65 | 103 | 68 | 24 | 96 | 93 | growth at 100 µM [21]: 62%; growth at 0.1 µM [22]: 99%; growth at 10 µM [23]: -25%; growth at 10 µM [24]: -24%; CC50 [25]: > 100 µM; growth at 0.01 µM [26]: 97%; growth at 100 µM [27]: 67%; growth at 10 µM [28]: -5% |
| O=S(=O)(Nc1ccccn1)c1ccc2nc(-c3ccccc3)c(-c3ccccc3)nc2c1 | 82 | 97 | -35 | > 100 | 98 | 93 | -5 | 20 | -30 | -40 | 94 | -42 | 106 | 98 | 66 | 109 | 63 | 30 | 94 | 87 | TGI [4]: > 100 µM; growth at 100 µM [21]: 64%; growth at 0.1 µM [22]: 97%; growth at 10 µM [23]: -25%; growth at 10 µM [24]: -25%; GI50 [25]: 2.61 µM; TGI [25]: > 100 µM; CC50 [25]: > 100 µM; growth at 0.01 µM [26]: 99%; growth at 100 µM [27]: 53%; growth at 10 µM [28]: 2% |
